Assay results from ChEMBL document CHEMBL1131588, “A novel class of orally active non-peptide bradykinin B2 receptor antagonists. 2. Overcoming the species difference between guinea pig and man” (J Med Chem, 1998).

Columns and labels:
B2 bradykinin receptor [1] = target: T1, B2 bradykinin receptor (Cavia porcellus, UniProt O70526); assay: Concentration required to inhibit specific binding of [3H]BK at 0.06 nM to Bradykinin receptor B2 in guinea pig ileum membrane preparations by 50%.; assay type: cell membranes
T1 sequence (O70526 whole entry): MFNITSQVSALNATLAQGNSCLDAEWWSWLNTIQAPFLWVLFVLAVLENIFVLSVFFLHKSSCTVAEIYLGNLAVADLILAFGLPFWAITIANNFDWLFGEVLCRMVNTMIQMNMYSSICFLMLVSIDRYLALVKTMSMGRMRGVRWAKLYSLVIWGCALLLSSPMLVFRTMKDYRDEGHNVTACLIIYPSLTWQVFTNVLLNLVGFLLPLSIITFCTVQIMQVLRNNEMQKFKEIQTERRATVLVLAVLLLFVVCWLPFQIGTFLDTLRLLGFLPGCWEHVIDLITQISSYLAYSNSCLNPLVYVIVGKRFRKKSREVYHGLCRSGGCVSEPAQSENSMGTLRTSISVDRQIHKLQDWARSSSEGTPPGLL
Summary of the method: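 Guinea pig ileal membranes (100000g pellet, pH 6.8 TES buffer with phenanthroline, bacitracin, DTT, captopril, 0.1% BSA), 0.2 mg protein/mL, incubated with 0.06 nM [3H]BK and compounds 60 min at room temperature; final DMSO below 3%. Filtration on glass fiber filters, scintillation counting; nonspecific binding with 1 µM BK. Three experiments in duplicate.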

Cavia porcellus [2] = assay: Compound tested in vivo for inhibition of Bradykinin induced Bronchoconstriction in anaesthetized guinea pig.(P<0.01); % Inhibition at 3.2 mg/kg p.o.; assay type: functional; conditions: route oral
Summary of the method: (§1)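 Male Hartley guinea pigs (470-750 g), fasted overnight, anesthetized with pentobarbital 30 mg/kg ip, cannulated (trachea, jugular vein, esophagus), ventilated 10 mL/kg at 60 breaths/min; alcuronium 0.5 mg/kg iv, propranolol 10 mg/kg sc. BK 5 µg/kg iv; peak rise in insufflation pressure (modified Konzett-Rössler).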

B2 bradykinin receptor [3] = target: T2, B2 bradykinin receptor (Homo sapiens, UniProt P30411); assay: Concentration required to inhibit specific binding of [3H]BK at 1.2 nM to A-431 cells (human epidermoid carcinoma) which express Bradykinin receptor B2 by 50%.; assay type: cell-based
T2 sequence (P30411 whole entry): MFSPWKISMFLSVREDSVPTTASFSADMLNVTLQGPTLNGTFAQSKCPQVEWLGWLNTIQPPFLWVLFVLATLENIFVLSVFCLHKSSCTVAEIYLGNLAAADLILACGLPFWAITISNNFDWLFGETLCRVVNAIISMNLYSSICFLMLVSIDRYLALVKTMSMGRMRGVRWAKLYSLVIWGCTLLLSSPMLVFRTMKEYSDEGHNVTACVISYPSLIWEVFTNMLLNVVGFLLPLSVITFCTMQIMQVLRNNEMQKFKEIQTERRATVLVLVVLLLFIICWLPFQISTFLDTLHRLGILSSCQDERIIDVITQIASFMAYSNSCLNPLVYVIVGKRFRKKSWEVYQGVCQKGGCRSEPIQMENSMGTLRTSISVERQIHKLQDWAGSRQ

Cavia porcellus [4] = assay: Compound tested in vivo for inhibition of Bradykinin induced Bronchoconstriction in anaesthetized guinea pig.(P<0.01); % Inhibition at 1 mg/Kg p,o.; assay type: functional; summary of the method: as §1
Cavia porcellus [5] = assay: Compound tested in vivo for inhibition of Bradykinin induced Bronchoconstriction in anaesthetized guinea pig; % Inhibition at 1 mg/Kg p,o.; assay type: functional; summary of the method: as §1
Cavia porcellus [6] = assay: Compound tested in vivo for inhibition of Bradykinin induced Bronchoconstriction in anaesthetized guinea pig; % Inhibition at 3.2 mg/Kg p,o.; assay type: functional; summary of the method: as §1
Cavia porcellus [7] = assay: Compound tested in vivo for inhibition of Bradykinin induced Bronchoconstriction in anaesthetized guinea pig.(P<0.05); % Inhibition at 3.2 mg/Kg p,o.; assay type: functional; conditions: in the assay text read “0.32 mg/Kg” for “3.2 mg/Kg”; summary of the method: as §1
Cavia porcellus [8] = assay: Compound tested in vivo for inhibition of Bradykinin induced Bronchoconstriction in anaesthetized guinea pig.(P<0.01); % Inhibition at 1 mg/kg. p.o.; assay type: functional; conditions: route oral; summary of the method: as §1
Cavia porcellus [9] = assay: Compound tested in vivo for inhibition of Bradykinin induced Bronchoconstriction in anaesthetized guinea pig.(P<0.05); % Inhibition at 1 mg/Kg p,o.; assay type: functional; summary of the method: as §1
Cavia porcellus [10] = assay: Compound tested in vivo for inhibition of Bradykinin induced Bronchoconstriction in anaesthetized guinea pig.(P<0.001); % Inhibition at 3.2 mg/Kg p,o.; assay type: functional; summary of the method: as §1
Cavia porcellus [11] = assay: Compound tested in vivo for inhibition of Bradykinin induced Bronchoconstriction in anaesthetized guinea pig.(P<0.001);% Inhibition at 3.2 mg/Kg p,o.; assay type: functional; summary of the method: as §1
Cavia porcellus [12] = assay: Compound tested in vivo for inhibition of Bradykinin induced Bronchoconstriction in anaesthetized guinea pig.(P<0.01); % Inhibition at 3.2 mg/Kg p,o.; assay type: functional; summary of the method: as §1
Cavia porcellus [13] = assay: Compound tested in vivo for inhibition of Bradykinin induced Bronchoconstriction in anaesthetized guinea pig.(P<0.001); % Inhibition at 1 mg/Kg p,o.; assay type: functional; summary of the method: as §1

Structure (SMILES) | IC50 (B2 bradykinin receptor [1]) | IC50 (B2 bradykinin receptor [3]) | Inhibition (Cavia porcellus [4]) | other results
Cc1nc2c(OCc3c(Cl)ccc(N(C)C(=O)CNC(=O)Nc4cccc(Cl)c4)c3Cl)cccn2c1Br.Cl | 3.8 nM | 1900 nM | 14.5% | –
Cc1nc2c(OCc3c(Cl)ccc(N(C)C(=O)CNC(=O)Nc4cccc(C#N)c4)c3Cl)cccn2c1Br.Cl | 1.4 nM | 190 nM | 4.7% | –
Cc1nc2c(OCc3c(Cl)ccc(N(C)C(=O)CNC(=O)CCCc4ccccc4)c3Cl)cccn2c1Br | 8.9 nM | 480 nM | – | –
NC(N)=NCCC[C@@H](N)C(=O)N[C@@H](CCCN=C(N)N)C(=O)N1CCC[C@H]1C(=O)N1C[C@H](O)C[C@H]1C(=O)NCC(=O)N[C@@H](Cc1cccs1)C(=O)N[C@@H](CO)C(=O)N1Cc2ccccc2C[C@@H]1C(=O)N1[C@H](C(=O)N[C@@H](CCCN=C(N)N)C(=O)O)C[C@@H]2CCCC[C@@H]21 [ICATIBANT] | 0.09 nM | – | – | –
Cc1nc2c(OCc3c(Cl)ccc(N(C)C(=O)CNC(=O)Cc4ccccc4)c3Cl)cccn2c1Br.Cl | 5.3 nM | 670 nM | – | Inhibition (Cavia porcellus [6]): 19.8%
CCCCCC(=O)NCC(=O)N(C)c1ccc(Cl)c(COc2cccn3c(Br)c(C)nc23)c1Cl | 5.6 nM | 240 nM | – | –
Cc1nc2c(OCc3c(Cl)ccc(N(C)C(=O)CNC(=O)COc4ccccc4)c3Cl)cccn2c1Br | 4.2 nM | 510 nM | – | –
Cc1nc2c(OCc3c(Cl)ccc(N(C)C(=O)CNC(=O)Nc4cccc([N+](=O)[O-])c4)c3Cl)cccn2c1Br | 4.2 nM | 180 nM | – | inhibition in vivo at 1 mg/kg (Cavia porcellus [8]): 13.6%
CCNC(=O)NCC(=O)N(C)c1ccc(Cl)c(COc2cccn3c(Br)c(C)nc23)c1Cl | – | 3000 nM | – | Inhibition (Cavia porcellus [10]): 78.1%; inhibition in vivo at 1 mg/kg (Cavia porcellus [8]): 57.2%
Cc1nc2c(OCc3c(Cl)ccc(N(C)C(=O)CNC(=O)CCc4ccccc4)c3Cl)cccn2c1Br | 1.4 nM | 350 nM | – | –
Cc1nc2c(OCc3c(Cl)ccc(N(C)C(=O)CNC(=O)CN(C)C)c3Cl)cccn2c1Br | – | 830 nM | – | Inhibition (Cavia porcellus [11]): 92.8%; inhibition in vivo at 1 mg/kg (Cavia porcellus [8]): 72.4%
Cc1nc2c(OCc3c(Cl)ccc(N(C)C(=O)CNC(=O)Nc4cccc(N)c4)c3Cl)cccn2c1Br | 15 nM | > 1000 nM | – | –
Cc1nc2c(OCc3c(Cl)ccc(N(C)C(=O)CNC(=O)NC(=O)c4ccccc4)c3Cl)cccn2c1Br | 340 nM | 510 nM | – | –
Cc1nc2c(OCc3c(Cl)ccc(N(C)C(=O)CNC(=O)Nc4cccc(C(=O)O)c4)c3Cl)cccn2c1Br | 63 nM | 5200 nM | – | –
Cc1ccc(NC(=O)NCC(=O)N(C)c2ccc(Cl)c(COc3cccn4c(Br)c(C)nc34)c2Cl)cc1.Cl | 12 nM | 260 nM | – | Inhibition (Cavia porcellus [12]): 35%
Cc1nc2c(OCc3c(Cl)ccc(N(C)C(=O)CNC(=O)Nc4ccccc4)c3Cl)cccn2c1Br | 1.4 nM | 150 nM | – | –
CCOC(=O)c1cccc(NC(=O)NCC(=O)N(C)c2ccc(Cl)c(COc3cccn4c(Br)c(C)nc34)c2Cl)c1 | 2.2 nM | 150 nM | – | –
CCCC(=O)NCC(=O)N(C)c1ccc(Cl)c(COc2cccn3c(Br)c(C)nc23)c1Cl | – | 610 nM | – | inhibition in vivo at 1 mg/kg (Cavia porcellus [8]): 52.7%
CC(=O)NCC(=O)N(C)c1ccc(Cl)c(COc2cccn3c(Br)c(C)nc23)c1Cl.Cl | – | 4100 nM | – | Inhibition (Cavia porcellus [10]): 94.2%; inhibition in vivo at 1 mg/kg (Cavia porcellus [8]): 62.3%
Cc1nc2c(OCc3c(Cl)ccc(N(C)C(=O)CNC(=O)NCc4ccccc4)c3Cl)cccn2c1Br.Cl | 11 nM | 570 nM | – | Inhibition (Cavia porcellus [6]): 24.1%
COc1cccc(NC(=O)NCC(=O)N(C)c2ccc(Cl)c(COc3cccn4c(Br)c(C)nc34)c2Cl)c1.Cl | 2.3 nM | 200 nM | 0% | –

Continued by falling IC50 (B2 bradykinin receptor [3]), values first:

IC50 (B2 bradykinin receptor [1]) | IC50 (B2 bradykinin receptor [3]) | Structure (SMILES) | Inhibition (Cavia porcellus [4]) | other results
83 nM | 150 nM | Cc1ccccc1NC(=O)NCC(=O)N(C)c1ccc(Cl)c(COc2cccn3c(Br)c(C)nc23)c1Cl | – | –
2.7 nM | 140 nM | Cc1cccc(NC(=O)NCC(=O)N(C)c2ccc(Cl)c(COc3cccn4c(Br)c(C)nc34)c2Cl)c1 | – | inhibition in vivo at 3.2 mg/kg (Cavia porcellus [2]): 27.4%
0.78 nM | 120 nM | Cc1nc2c(OCc3c(Cl)ccc(N(C)C(=O)CNC(=O)/C=C\c4ccccc4)c3Cl)cccn2c1Br | – | inhibition in vivo at 1 mg/kg (Cavia porcellus [8]): 0%
2.7 nM | 75 nM | COCC(=O)Nc1cccc(NC(=O)NCC(=O)N(C)c2ccc(Cl)c(COc3cccn4c(Br)c(C)nc34)c2Cl)c1 | – | –
0.79 nM | 61 nM | CC(=O)c1cccc(NC(=O)NCC(=O)N(C)c2ccc(Cl)c(COc3cccn4c(Br)c(C)nc34)c2Cl)c1.Cl | 24.9% | –
0.79 nM | 20 nM | COCCNC(=O)c1cccc(NC(=O)NCC(=O)N(C)c2ccc(Cl)c(COc3cccn4c(Br)c(C)nc34)c2Cl)c1.Cl | 16.1% | –
0.76 nM | 20 nM | Cc1nc2c(OCc3c(Cl)ccc(N(C)C(=O)CNC(=O)Nc4cccc(C(=O)N(C)C)c4)c3Cl)cccn2c1Br.Cl | 23.2% | –
1.1 nM | 16 nM | CC(=O)N(C)c1ccc(/C=C/C(=O)NCC(=O)N(C)c2ccc(Cl)c(COc3cccn4c(Br)c(C)nc34)c2Cl)cc1.Cl | 84.3% | –
0.36 nM | 9.1 nM | CNC(=O)c1ccc(/C=C/C(=O)NCC(=O)N(C)c2ccc(Cl)c(COc3cccn4c(Br)c(C)nc34)c2Cl)cn1.Cl.Cl | 89.4% | –
3.9 nM | 4.8 nM | Cc1nc2c(OCc3c(Cl)ccc(N(C)C(=O)CNC(=O)/C=C/c4ccc(NS(C)(=O)=O)cc4)c3Cl)cccn2c1Br | – | –
0.59 nM | 4.1 nM | Cc1nc2c(OCc3c(Cl)ccc(N(C)C(=O)CNC(=O)/C=C/c4ccc(N5CCCC5=O)cc4)c3Cl)cccn2c1Br.Cl | 82% | –
0.44 nM | 3.7 nM | Cc1nc2c(OCc3c(Cl)ccc(N(C)C(=O)CNC(=O)/C=C/c4ccc(C(=O)N(C)C)nc4)c3Cl)cccn2c1Br.Cl.Cl | 92.4% | –
0.89 nM | 2.6 nM | CNC(=O)Nc1ccc(/C=C/C(=O)NCC(=O)N(C)c2ccc(Cl)c(COc3cccn4c(Br)c(C)nc34)c2Cl)cc1.Cl | 18.8% | –
0.38 nM | 2.4 nM | CC(=O)Nc1ccc(/C=C/C(=O)NCC(=O)N(C)c2ccc(Cl)c(COc3cccn4c(Br)c(C)nc34)c2Cl)cn1.Cl.Cl | – | Inhibition (Cavia porcellus [9]): 76.4%
0.55 nM | 1.6 nM | CC(=O)Nc1ccc(/C=C/C(=O)NCC(=O)N(C)c2ccc(Cl)c(COc3cccn4c(Br)c(C)nc34)c2Cl)cc1.Cl | – | Inhibition (Cavia porcellus [5]): 20.7%
0.5 nM | 1.5 nM | CNC(=O)c1ccc(/C=C/C(=O)NCC(=O)N(C)c2ccc(Cl)c(COc3cccn4c(Br)c(C)nc34)c2Cl)cc1.Cl | – | Inhibition (Cavia porcellus [13]): 53.2%
0.66 nM | 1.4 nM | Cc1nc2c(OCc3c(Cl)ccc(N(C)C(=O)CNC(=O)/C=C/c4ccc(C(=O)N(C)C)cc4)c3Cl)cccn2c1Br.Cl | 86.7% | Inhibition (Cavia porcellus [7]): 74.8%
